Assay results from ChEMBL document CHEMBL2029317, “(Z)-2-(2-bromophenyl)-3-{[4-(1-methyl-piperazine)amino]phenyl}acrylonitrile (DG172): an orally bioavailable PPARβ/δ-selective ligand with inverse agonistic properties” (J Med Chem, 2012).
The source made the active and inactive calls. The calls are words filed in the database; no cut-off is given here.

How the values were obtained:
[1] = Half life in CD1 mouse plasma at 1 mg/kg, iv; format: ADME, organism-based; set-up: dose 1 mg/kg, route intravenous
Outline: (§1)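 Male CD-1 mice dosed iv by tail vein (1 mg/kg) or po by gastric gavage (5 mg/kg). Vehicle was DMSO/Solutol HS 15/PBS pH 7.4 (5/5/90, v/v/v). Blood was taken at eight time points from 10 min to 12 h, by parallel sampling of three mice per point. Plasma was acetonitrile-precipitated and analysed by HPLC-MS/MS, and basic PK parameters were derived.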

[2] = Clearance in CD1 mouse at 1 mg/kg, iv; format: ADME, organism-based; set-up: dose 1 mg/kg, route intravenous; conditions: in vivo; outline: as §1
[3] = target: T1, Peroxisome proliferator-activated receptor gamma (Homo sapiens) (UniProt P37231); assay: Displacement of fluormone Pan-PPAR Green from PPARgamma at 100 to 1000 nM after 60 mins by TR-FRET assay
T1 sequence (whole entry): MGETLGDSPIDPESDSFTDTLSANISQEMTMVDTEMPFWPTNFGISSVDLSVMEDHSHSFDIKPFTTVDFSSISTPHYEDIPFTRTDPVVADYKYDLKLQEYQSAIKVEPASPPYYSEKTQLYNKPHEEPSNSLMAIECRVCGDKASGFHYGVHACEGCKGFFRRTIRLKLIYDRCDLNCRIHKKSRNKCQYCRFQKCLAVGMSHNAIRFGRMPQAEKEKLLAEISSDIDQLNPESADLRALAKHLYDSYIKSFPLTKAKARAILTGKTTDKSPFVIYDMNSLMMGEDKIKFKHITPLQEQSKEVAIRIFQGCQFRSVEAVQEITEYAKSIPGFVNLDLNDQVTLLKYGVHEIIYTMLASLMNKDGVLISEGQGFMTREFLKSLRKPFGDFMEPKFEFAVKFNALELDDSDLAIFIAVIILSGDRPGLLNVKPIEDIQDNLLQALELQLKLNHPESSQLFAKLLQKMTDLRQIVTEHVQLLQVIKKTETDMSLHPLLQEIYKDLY

[4] = Cmax in CD1 mouse at 5 mg/kg, po; format: ADME, organism-based; set-up: dose 5 mg/kg, route oral; conditions: in vivo; outline: as §1
[5] = target: T2, Peroxisome proliferator-activated receptor delta (Mus musculus) (UniProt P35396); assay: Antagonist activity at PPARbeta/delta in mouse NIH3T3 cells coexpressing LexA assessed as decrease in L165,041-induced transcriptional activation at 1 uM after 48 hrs by luciferase reporter gene assay relative to control; format: functional, cell-based
T2 sequence (whole entry): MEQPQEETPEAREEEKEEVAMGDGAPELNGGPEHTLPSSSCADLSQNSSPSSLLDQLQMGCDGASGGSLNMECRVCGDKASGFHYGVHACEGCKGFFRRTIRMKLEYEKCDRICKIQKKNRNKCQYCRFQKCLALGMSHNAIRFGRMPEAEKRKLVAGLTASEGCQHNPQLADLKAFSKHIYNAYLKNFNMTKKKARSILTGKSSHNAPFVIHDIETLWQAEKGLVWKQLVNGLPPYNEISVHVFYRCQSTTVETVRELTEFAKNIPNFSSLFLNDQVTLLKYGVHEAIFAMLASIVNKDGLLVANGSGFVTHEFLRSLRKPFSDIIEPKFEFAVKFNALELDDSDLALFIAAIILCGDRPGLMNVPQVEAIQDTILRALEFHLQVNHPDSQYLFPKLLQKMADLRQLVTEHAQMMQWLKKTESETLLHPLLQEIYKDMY
Outline: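 NIH3T3 cells were transfected with LexA-PPARα, -PPARβ/δ or -PPARγ fusion plasmids plus the 7L-TATAi luciferase reporter. From 4 h post-transfection, cells received inhibitory ligand (1 μM) for 48 h. Agonists followed: GW7647 300 nM (PPARα), L165,041 1 μM (PPARβ/δ) or GW1929 300 nM (PPARγ), or agonist solvent. Induction is luciferase activity with agonist relative to solvent; triplicates with t test.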

[6] = Half life in CD1 mouse at 5 mg/kg, po; format: ADME, organism-based; set-up: dose 5 mg/kg, route oral; conditions: in vivo; outline: as §1
[7] = target: T3, Peroxisome proliferator-activated receptor delta (Mus musculus, UniProt P35396); assay: Inverse agonist activity at PPARbeta/delta in mouse C2C12 cells assessed as inhibition of Angptl4 expression after 24 hrs by RT-qPCR analysis; format: functional, cell-based
T3 sequence (P35396 whole entry): T2 sequence (whole entry)

Macrophage = assay: Inhibition of Angptl expression in mouse Ppard-knock out macrophages at 1 uM after 6 hrs by RT-qPCR analysis; format: functional, cell-based
Outline: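 Macrophages from Ppard null and wild-type mice were treated with compound (1 μM), agonist L165,041 (500 nM) or DMSO solvent for 6 h. Angptl4 mRNA was measured by RT-qPCR with L27 as the normalizer.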

Mus musculus = assay: AUC (infinity) in CD1 mouse at 5 mg/kg, po; format: ADME, organism-based, Plasma; set-up: time infinity, dose 5 mg/kg, route oral; conditions: in vivo; outline: as §1
[8] = target: T2, Peroxisome proliferator-activated receptor delta (Mus musculus); assay: Inverse agonist activity at GST-tagged recombinant mouse PPARbeta/delta assessed as increase in corepressor peptide SMRT-ID2 interaction after 60 mins by TR-FRET assay; format: functional
Outline: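 LanthaScreen TR-FRET coregulator assay: recombinant GST-PPARβ/δ LBD, labelled by a terbium-coupled anti-GST antibody, was incubated with fluorescein-labelled SMRT-ID2 corepressor peptide and compound. Signal is the 520/495 nm emission ratio, as triplicate averages ± SD, with t test against untreated sample.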

[9] = Volume of distribution at steady state in CD1 mouse at 1 mg/kg, iv; format: ADME, organism-based; set-up: dose 1 mg/kg, route intravenous; conditions: in vivo, read-out: Vdss; outline: as §1
[10] = Oral bioavailability in CD1 mouse at 5 mg/kg; format: ADME, organism-based; conditions: in vivo; outline: as §1
[11] = target: T2, Peroxisome proliferator-activated receptor delta (Mus musculus); conditions: 1 uM
[12] = target: T2, Peroxisome proliferator-activated receptor delta (Mus musculus); assay: Displacement of fluormone Pan-PPAR Green from mouse recombinant GST-tagged PPARbeta/delta LBD after 60 mins by TR-FRET assay
[13] = Drug uptake in CD1 mouse blood at 5 mg/kg, po up to 30 mins

SMILES | half-life [1] [min] | clearance [2] [mL/min/kg] | Activity [3] | Cmax [4] [ng/mL] | Activity [5] | half-life [6] [min] | IC50 [7] [nM] | inhibition (Macrophage) | AUC (Mus musculus) [ng·h/mL] | Activity [8] | Vd [9] [L/kg] | bioavailability [10] [%] | inhibition [11] | Activity [12] | concentration at 0.5 h [13] [ng/mL]
CN1CCN(c2ccc(/C=C(\C#N)c3ccccc3Br)cc2)CC1 | 76 | 121 | inactive | 94 | Active | 634 | 9.5 | inactive | 137 | Active | 12.5 | 72 | Active |  | 
CN(C)c1ccc(/C=C(\C#N)c2ccccc2Cl)cc1 | 76 | 176 | inactive |  | Active |  | 52 |  |  | Active | 6.2 |  |  | Active | ≤ 6
